HCV core dimer – HCV core protein dimerization inhibition; TR-FRET GST/Flag-core106 dimerization, 1536-well; inhibition, % at 5 µM; 300,000 compounds, 0.33% hits; AID 1899;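 active = inhibition above the mean of all tested compounds plus 3 SD, set per screening campaign, cut at about 45% in these data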
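Assay system: Tagged HCV core106 pair (GST and Flag) | Buffer or medium: KF-containing HEPES buffer, pH 7.45, DTT, CHAPS, BSA | Also added: Eu donor and XL665 acceptor anti-tag antibodies | Dosing: One concentration, 5 µM, in 0.5% DMSO | Timing: 4 h at 22.5 °C | Technique: TR-FRET 671 and 617 nm emission | Repeats: Singlicate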
rCAG binder – molecules binding r(CAG) RNA repeats; AID 651821; 370,000 compounds, 1.3% hits; r(CAG) RNA repeat, TO-PRO-1 dye displacement fluorescence; inhibition, % at 3 µM;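 active = inhibition above the plate cutoff, the mean of all test compounds on that plate plus 3 SD, cut at about 35% in these data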;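 also: higher means more dye released from RNA so lower well fluorescence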
HCV NS3 hel inh – inhibitors of Hepatitis C virus NS3 helicase. NS3 helicase DNA unwinding, Cy5 molecular beacon fluorescence. inhibition, % at 10.9 µM. 290,000 compounds, 0.56% hits. AID 1800;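 active = inhibition above the mean of all tested compounds plus 3 SD, set per campaign, cut at about 35% in these data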
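System: Hepatitis C virus NS3 helicase domain fragment enzyme | Reagent: Annealed dual-labelled DNA beacon duplex, ATP-started | Compound dosing: 10.9 µM single point, 0.8% DMSO | Incubation: 1 h reaction at 25 °C, ATP-initiated | Technique: Cy5 fluorescence | Evaluation: Percent inhibition from t60/t0 fluorescence ratio | Benchmarks: Low DMSO, high thioflavine S at 110 µM | Replication: Singlicate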
TAAR1 antagonist – antagonists of human TAAR1; inhibition, % at 3 µM; Q96RJ0; 360,000 compounds, 1.5% hits; CHO RD-HGA16 TAAR1, Fluo-8 calcium fluorescence, antagonist;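 active = inhibition above a per-plate cutoff, the mean inhibition of test compounds on that plate plus 3 SD, cut at about 49% in these data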
Target sequence (Q96RJ0 whole entry, looked up): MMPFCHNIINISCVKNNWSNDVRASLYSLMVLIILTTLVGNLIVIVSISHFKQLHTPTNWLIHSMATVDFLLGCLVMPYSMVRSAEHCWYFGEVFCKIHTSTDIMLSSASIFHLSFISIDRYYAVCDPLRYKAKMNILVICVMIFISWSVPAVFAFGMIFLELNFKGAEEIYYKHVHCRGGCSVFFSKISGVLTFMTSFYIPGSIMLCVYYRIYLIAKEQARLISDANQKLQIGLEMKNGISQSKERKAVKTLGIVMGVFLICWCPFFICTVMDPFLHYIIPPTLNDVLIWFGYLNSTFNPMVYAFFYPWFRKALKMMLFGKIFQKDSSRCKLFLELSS
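Assay system: CHO-derived RD-HGA16 cells stably expressing human TAAR1 plus Gα16. Timing: 140 s kinetic read after compound, 140 s after agonist. Technique: kinetic Fluo-8 calcium fluorescence measurement. Measure: % inhibition of agonist calcium response.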
TAAR1 agonist – human TAAR1 agonism; Q96RJ0; CHO RD-HGA16 TAAR1, Fluo-8 calcium fluorescence; vehicle wells 0%, saturating PEA agonist 100%; activation, % at 3 µM; 360,000 compounds, 0.99% hits;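 active = activation above the mean activation of all test compounds in the run plus 3 SD, cut at about 38% in these data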
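Signal – calcium-sensitive Fluo-8 signal, excitation 470-495, emission 515-575 nm · System – RD-HGA16 (CHO) cells co-expressing Gα16 and hTAAR1 · Incubation – 17-24 h seeding, 75 min 37 °C dye, 30 min RT · Compound dosing – 3 µM single concentration · Repeats – no replicates (n 1)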
rCAG bind conf – r(CAG) RNA repeat binding, confirmation. shares compounds with rCAG binder. TO-PRO-1 dye displacement fluorescence. inhibition, % at 3 µM. 4,300 compounds, 70% hits. AID 652065;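 active = inhibition above a per-plate cutoff, the mean inhibition of sample wells plus 3 SD, cut at about 35% in these data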;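 also: loss of TO-PRO-1 fluorescence as compound displaces dye from 1x1 AA loop RNA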
DNA CAG counter – DNA CAG dye complex inhibition counter-screen; shares compounds with rCAG binder; d(CAG) DNA oligo TO-PRO-1 dye displacement, fluorescence; inhibition, % at 3 µM; 4,300 compounds, 94% hits;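 active = inhibition above its plate's cutoff, the mean test-well inhibition plus 3 SD, cut at about 4.8% in these data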;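 also: hits displace the dye from DNA and so lower well fluorescence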
dCAG dye DR – DNA CAG dye complex inhibition, dose response counter-screen. 250 compounds, 20% hits. shares compounds with rCAG binder. IC50, µM. AID 686960. DNA CAG/GTC duplex TO-PRO-1 dye displacement fluorescence; in the data active = IC50 below about 10 µM
Numbers stand for hits; – = inactive; · = no result given. Compounds with a hit are over-represented: about 3.7% of the library has one in this group of screens.

SMILES	HCV core dimer	rCAG binder	HCV NS3 hel inh	TAAR1 antagonist	TAAR1 agonist	rCAG bind conf	DNA CAG counter	others
O=C(O)COc1ccccc1/C=N/NC(=O)c1cc(-c2ccc(F)cc2)nc2ccccc12	–	55	–	–	–	43	12
Cc1cc(S(=O)(=O)NC(=O)[C@H]2O[C@@H](n3ccc(=O)[nH]c3=O)[C@H](O)[C@@H]2O)ccc1Br	·	–	·	–	–	·	·
COc1ccc(NS(=O)(=O)c2cccc(C(=O)O)c2)cc1	–	–	–	–	–	·	·
COc1ccccc1NC(=O)c1ccc(NS(=O)(=O)c2ccc(F)c(F)c2F)cc1	–	44	–	–	–	–	6.1
Cc1ccc(C(=O)N/C(=C\c2ccc(Br)cc2)c2nc(=S)[nH][nH]2)cc1	–	41.2	–	–	–	53.2	23.3
O=C(O)c1cccc(NS(=O)(=O)c2ccc(Cl)c(C(=O)O)c2)c1	–	–	–	–	–	·	·
COc1ccc(N=Cc2c(O)n(-c3ccc(OC)cc3)c(=O)c3ccccc23)cc1	–	–	–	–	–	·	·
COc1ccccc1N1CSC2=C(C#N)C(c3ccc(SC)cc3)CC(=O)N2C1 (stereo not drawn)	–	40	–	–	–	47	19
CC(NCc1ccco1)C(=O)N1CCN(c2cccc(C(F)(F)F)c2)CC1 (stereo not drawn)	·	–	·	·	·	·	·
COC(=O)[C@]12C[C@H](CC(=O)NCCC(C)C)C(=O)N(CCc3ccc(OC)c(OC)c3)C1=C[C@H](C1CCCC1)O[C@@H]2C	·	–	·	·	·	·	·
CCCC[C@H]1C2CC(OC(=O)Nc3ccccc3C)C(C2)[C@H]2CCCCN21 (stereo partly drawn)	·	–	·	·	·	·	·
CCc1nnc(NC(=O)Nc2ccc(OC)cc2)s1	–	–	–	–	–	·	·
O=C(NC1CCCCN(Cc2ccc(Cl)cc2)C1=O)c1cccc(C(F)(F)F)c1 (stereo not drawn)	·	–	·	·	·	·	·
Cc1ccccc1CNC(=O)C1CCCN(c2ncccn2)C1 (stereo not drawn)	·	–	·	·	·	·	·
COC(=O)[C@]12C[C@H](CC(=O)N3CCCC3)C(=O)N(Cc3ccccc3)C1=C[C@H](COCc1ccccc1)O[C@@H]2C	·	–	·	·	·	·	·
C/C(=C/c1[nH]c(N)[n+](CC2CC2)c1Cc1ccccc1)Cn1[nH]c(=O)n(-c2ccccc2)c1=O	·	–	·	·	·	·	·
O=C1C(NC(=O)C(F)(F)Br)CCCCN1Cc1cccc(C(F)(F)F)c1 (stereo not drawn)	·	–	·	·	·	·	·
Cc1cccc(NC2=Nc3ccccc3N3C2=Nc2c(c(C)nn2-c2ccccc2)C3c2ccc(O)c(O)c2)c1 (stereo not drawn)	46.0	57.1	–	–	–	48.5	34.1
CCc1nnc(NS(=O)(=O)c2ccc(N/C=C\C(=O)c3ccc(F)cc3)cc2)s1	–	48	–	–	–	61	23
O=C(NNS(=O)(=O)c1cccc(Cl)c1)c1cc(-c2ccc(F)cc2)nc2ccccc12	–	44	–	–	–	44	15
CCc1nnc(NS(=O)(=O)c2ccc(NC(=O)c3cc(Cl)ccc3[N+](=O)[O-])cc2)s1	·	45	–	–	–	–	5.9
C=CCN1C[C@@H](COCc2ccccc2)Oc2cccc(F)c2S1(=O)=O	·	–	·	·	·	·	·
Cc1cc(NC(=S)N(Cc2ccc(Br)cc2)Cc2ccc(C(=O)O)cc2)ccc1Cl	–	75	–	–	–	82	48
CC(c1ccccc1)c1nnc(NC(=O)Nc2ccccc2)s1 (stereo not drawn)	–	43	–	–	–	–	17
Nc1cc(OC(=O)c2ccc(F)cc2)nn1S(=O)(=O)c1ccc(F)cc1	–	–	–	–	–	·	·
SMILES	HCV core dimer	rCAG binder	HCV NS3 hel inh	TAAR1 antagonist	TAAR1 agonist	rCAG bind conf	DNA CAG counter	others
COC(=O)CC1=NN(c2ccc(OC)cc2)C(=O)/C1=C\c1ccc(Cl)cc1	–	68.4	–	–	–	83.5	41.2
CCOC(=O)C1=NN(c2ccccc2)C(=O)/C1=C\c1ccc(N(C)C)cc1	–	60.5	–	–	–	62.6	19.2
O=C(CSc1nnc(SCc2ccccc2Cl)s1)N/N=C/c1ccc(C(=O)O)cc1	–	49	–	–	–	60	17
CCOC(=O)[C@@]12CCCC=C1N(CCc1ccc(Cl)cc1)C(=O)[C@H]2CC(=O)N1CCSCC1	·	–	·	·	·	·	·
Fc1cccc(NC(=S)Nc2cccnc2)c1	–	–	–	–	–	·	·
CS(=O)(=O)c1ccc2nc(NC(=O)Nc3cccc(Cl)c3)sc2c1	–	71.3	–	–	–	63.3	46.9
CCC1(c2ccc(F)cc2)NC(=O)N(CC(=O)Nc2ccccc2C)C1=O (stereo not drawn)	–	–	–	–	–	·	·
CCOC(=O)c1c(NC(=O)/C=C/C(=O)O)sc(C)c1-c1ccc(C(C)(C)C)cc1	–	80	–	–	–	73	34	dCAG dye DR=7.6
O=C(O)/C(=C/c1ccc(Cl)c([N+](=O)[O-])c1)c1ccc(S(=O)(=O)N2CCCCC2)s1	·	89	·	–	–	77	40
CC(C)(C)c1ccc(C(=O)N/C(=C\c2cccc([N+](=O)[O-])c2)C(=O)Nc2cccc(C(=O)O)c2)cc1	–	84	–	–	–	75	44
COc1ccc(-c2noc(C3CCCN(C(=O)Nc4ccc(Cl)cc4)C3)n2)cc1 (stereo not drawn)	·	–	·	·	·	·	·
O=C(O)c1ccc(N2C(=O)CC(SC(=NCc3ccc4c(c3)OCO4)Nc3ccc(F)cc3)C2=O)cc1 (stereo not drawn)	–	77	–	–	–	73	33	dCAG dye DR=–
O=C(Nc1ccc(F)cc1)Nc1nnc(-c2ccncc2)s1	–	–	–	–	–	·	·
CCOC(=O)c1c(/N=C/c2cc([N+](=O)[O-])ccc2O)sc(C)c1C	–	64.9	–	–	–	–	7.2
CCCCOCCCNC(=O)C[C@H]1C[C@@]2(C(=O)OC)C(=C[C@H](C3CCCC3)O[C@@H]2C)N(CCc2ccc(OC)c(OC)c2)C1=O	·	–	·	·	·	·	·
Cc1cc(/C=C2/C(=N)N3C(=NC2=O)SN=C3S(C)(=O)=O)c(C)n1-c1ccccc1F	–	80	–	–	–	83	56
O=C(O)COc1ccccc1/C=N/NC(=O)CSc1nc2ccccc2n1Cc1ccccc1	–	45	–	–	–	55	16
COC(=O)c1cc(-c2ccc(C(C)=O)cc2)c(=O)n2c1CCC2	·	–	·	·	·	·	·
COC(=O)[C@]12CCCCC=C1N(Cc1ccc(OC)cc1)C(=O)[C@@H]2CC(=O)NCc1cccs1	·	–	·	·	·	·	·

Compound activity from PubChem BioAssay.
